Source: ChEMBL document CHEMBL1136954, “Toward the back-up of boceprevir (SCH 503034): discovery of new extended P4-capped ketoamide inhibitors of hepatitis C virus NS3 serine protease with improved potency and pharmacokinetic profiles” (J Med Chem, 2009)

Experiments:
[1] = Inhibition of HCV NS4A-tethered single chain NS3 serine protease by spectrophotometric assay; design: species or system Hepacivirus hominis
Method in brief: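 Continuous assay with NS4A-tethered single-chain NS3 serine protease; potency given as Ki*.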

Hepatitis C virus = test: Antiviral activity against Hepatitis C virus genotype 1 infected in human hepatocytes by replicon assay; type: functional, Hepacivirus hominis; settings: genotype 1, Hepatocyte
Method in brief: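 HCV genotype 1 replicon cell assay; EC90 reported, within 3-fold at 95% confidence for a single assay and within 2-fold for multiple assays.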

[2] = Cytotoxicity against human hepatocytes assessed as effect on GAPDH RNA level […]; type: cell-based, Hepatocyte
Method in brief: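 Counter-screen for cellular toxicity measuring GAPDH; CC50 reported.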

[3] = AUC in rat at 10 mg/kg, po; type: ADME, organism-based; design: dose 10 mg/kg, route oral; settings: plasma
Method in brief: (§1)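 Rats dosed PO and IV at 10 mpk, 3 animals per route; IV given in 40% HPBCD, PO in 0.4% MC.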

[4] = AUC in rat at 10 mg/kg, iv; type: ADME, organism-based; design: dose 10 mg/kg, route intravenous; settings: plasma
[5] = Half life in rat at 10 mg/kg, iv; type: ADME, organism-based; design: dose 10 mg/kg, route intravenous; settings: in vivo; method in brief: as §1
[6] = Clearance in rat at 10 mg/kg, po and at 10 mg/kg, iv; type: ADME, organism-based; settings: in vivo; method in brief: as §1
[7] = Volume of distribution at steady state in rat at 10 mg/kg, po and at 10 mg/kg, iv; type: ADME, organism-based; settings: in vivo, read-out: Vdss; method in brief: as §1
[8] = Oral bioavailability in rat at 10 mg/kg; type: ADME, organism-based; settings: in vivo; method in brief: as §1
[9] = AUC in cynomolgus monkey at 3 mg/kg, po; type: ADME, organism-based, Macaca fascicularis; design: dose 3 mg/kg, route oral; settings: plasma
Method in brief: (§2)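 Cynomolgus monkey dosed PO and IV at 3 mpk, 3 animals per route; IV vehicle 20% HPBCD, PO vehicle 0.4% MC. AUC in µM·h, t1/2 in h, clearance mL/min/kg, Vd(ss) L/kg, F in %.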

[10] = AUC in cynomolgus monkey at 3 mg/kg, iv; type: ADME, organism-based, Macaca fascicularis; design: dose 3 mg/kg, route intravenous; settings: plasma; method in brief: as §2
[11] = Half life in cynomolgus monkey at 3 mg/kg, iv; type: ADME, organism-based, Macaca fascicularis; design: dose 3 mg/kg, route intravenous; settings: in vivo; method in brief: as §2
[12] = Clearance in cynomolgus monkey at 3 mg/kg, po and at 3 mg/kg, iv; type: ADME, organism-based, Macaca fascicularis; settings: in vivo; method in brief: as §2
[13] = Volume of distribution at steady state in cynomolgus monkey at 3 mg/kg, po and at 3 mg/kg, iv; type: ADME, organism-based, Macaca fascicularis; settings: in vivo, read-out: Vdss; method in brief: as §2
[14] = Oral bioavailability in cynomolgus monkey at 3 mg/kg; type: ADME, organism-based, Macaca fascicularis; settings: in vivo; method in brief: as §2
[15] = Metabolic stability in cynomolgus monkey urine assessed as recovery of radioactivity at 2 mg/kg, po after 24 hrs; type: ADME, organism-based, Macaca fascicularis; design: dose 2 mg/kg, route oral; settings: in vivo
Method in brief: (§3)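 Two cynomolgus monkeys given the 14C-labelled ketoamide orally at 2 mg/kg; radioactivity collected in bile and urine over 0-24 h and expressed as % of oral dose; plasma also sampled.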

[16] = Metabolic stability in cynomolgus monkey bile assessed as recovery of radioactivity at 2 mg/kg, po after 24 hrs; type: ADME, organism-based, Macaca fascicularis; design: dose 2 mg/kg, route oral; settings: in vivo; method in brief: as §3
[17] = AUC (0 to 6 hrs) in rat at 10 mg/kg, po; type: ADME, organism-based; design: time < 6 hr, dose 10 mg/kg, route oral; settings: plasma
[18] = Drug level in rat liver at 10 mg/kg, po after 8 hrs; type: ADME, organism-based; design: dose 10 mg/kg, route oral; settings: read-out: Drug uptake
Method in brief: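 Rapid rat oral screen, 2 animals, PO vehicle 40% HPBCD; compound concentration measured in liver at 6 h, or at 8 h where footnoted; plasma AUC taken over 0-6 h.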

Structure (SMILES) | Ki [1] [nM] | EC90 (Hepatitis C virus) [nM] | CC50 [2] [nM] | AUC [3] [µM·h] | AUC [4] [µM·h] | half-life [5] [h] | clearance [6] [mL/min/kg] | Vd [7] [L/kg] | bioavailability [8] [%] | AUC [9] [µM·h] | AUC [10] [µM·h] | half-life [11] [h] | clearance [12] [mL/min/kg] | Vd [13] [L/kg] | bioavailability [14] [%] | Stability [15] [%] | Stability [16] [%] | AUC(0-t) at 6 h [17] [µM·h] | concentration at 8 h [18] [nM]
CC(C)[C@H](NC(=O)N[C@H](C(=O)N1C[C@H]2[C@@H]([C@H]1C(=O)NC(CC1CC1)C(=O)C(N)=O)C2(C)C)C(C)(C)C)C(=O)c1ccccc1 (mixture of isomers) | 5 | 80 | > 5000 | 0.26 | – | – | – | – | – | – | – | – | – | – | – | – | – | – | –
CC(C)(C)[C@H](NC(=O)NC1(C(=O)OCc2ccccc2)CCCCC1)C(=O)N1C[C@H]2[C@@H]([C@H]1C(=O)NC(CC1CC1)C(=O)C(N)=O)C2(C)C (mixture of isomers) | 49 | 20 | > 5000 | – | 9.3 | 2.9 | 28 | 3.5 | 0 | 0.05 | 3.4 | 3.1 | 43 | 1.7 | 3 | 0.8 | 4.3 | – | –
CC(C)(C)NC(=O)N[C@H](C(=O)N1C[C@H]2[C@@H]([C@H]1C(=O)NC(CC1CCC1)C(=O)C(N)=O)C2(C)C)C(C)(C)C (stereo not given in full) [BOCEPREVIR] | 14 | 350 | > 5000 | – | – | – | – | – | – | – | – | – | – | – | – | – | – | 0.14 | 300
